# Source: ChEMBL document CHEMBL1128298, “Synthesis and evaluation of pharmacological and pharmacokinetic properties of monopropyl analogs of 5-, 7-, and 8-[[(trifluoromethyl)sulfonyl]oxy]-2-aminotetralins: central dopamine and serotonin receptor activity” (J Med Chem, 1995)
# pKi: −log10 of the molar value. Activity calls are given as the source filed them. No cut-off for these calls is given here.
# What was measured:
# [1] = biological target: T1, 5-hydroxytryptamine receptor 1A (Mus musculus, UniProt Q64264); assay: In vitro binding affinity towards 5-hydroxytryptamine 1A receptor by using [3H]-8-OH-DPAT as radioligand
# T1 sequence (Q64264 whole entry): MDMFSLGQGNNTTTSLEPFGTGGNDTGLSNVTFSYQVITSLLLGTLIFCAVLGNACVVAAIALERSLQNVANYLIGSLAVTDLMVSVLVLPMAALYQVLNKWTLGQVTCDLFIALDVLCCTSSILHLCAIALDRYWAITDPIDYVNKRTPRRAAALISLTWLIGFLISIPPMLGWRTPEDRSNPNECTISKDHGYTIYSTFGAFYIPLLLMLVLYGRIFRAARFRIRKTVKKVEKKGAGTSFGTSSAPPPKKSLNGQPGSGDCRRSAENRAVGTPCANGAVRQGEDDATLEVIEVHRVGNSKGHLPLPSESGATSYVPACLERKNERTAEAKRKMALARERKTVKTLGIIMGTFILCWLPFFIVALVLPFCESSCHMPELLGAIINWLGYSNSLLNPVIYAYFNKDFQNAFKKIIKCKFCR
# Summary of the method: (§1)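 Radioligand competition binding at cloned mammalian receptors expressed in CHO-K1 cells, 1 h at room temperature, pH 7.4. Ligands: 5-HT1A [3H]-8-OH-DPAT 1 nM in 50 mM Tris/10 mM MgCl2. 5-HT1Dα/β [3H]-5-HT 1.7 nM in Tris/MgCl2/EDTA/0.1% ascorbate. D2 [3H]U86170 1 nM in 20 mM HEPES/10 mM MgSO4. D3 [3H]spiperone 0.5 nM in HEPES/MgCl2/NaCl/EDTA. Filtration and scintillation counting; 11 concentrations in duplicate; IC50 by nonlinear fit converted to Ki via Cheng–Prusoff.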
# [2] = biological target: T2, 5-hydroxytryptamine receptor 1D (Homo sapiens, UniProt P28221); assay: In vitro binding affinity towards 5-hydroxytryptamine 1D receptor alpha by using [3H]-5-HT as radioligand
# [3] = biological target: T2, 5-hydroxytryptamine receptor 1D; assay: In vitro binding affinity towards 5-hydroxytryptamine 1D receptor alpha by using [3H]5-HT as radioligand
# [4] = Plasma clearance was determined for the compound in rats; type: ADME, organism-based; details: rat
# Summary of the method: (§2)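 Rats with arterial catheters, dosed 24 h after surgery. Dosing po by gavage after 18 h fast, or iv; doses 25 µmol/kg po and 5 µmol/kg iv. Blood sampled 5 min–12 h and analysed by GC-MS after dichloromethane extraction at pH 11, in duplicate. Bioavailability from po/iv AUC ratio; half-life estimated graphically from the elimination phase after oral dosing.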
# [5] = Oral bioavailability in rat; type: ADME, organism-based; details: in vivo; summary of the method: as §2
# [6] = Plasma half life was determined in rats; type: ADME, organism-based; details: rat; summary of the method: as §2
# [7] = biological target: T3, D(2) dopamine receptor (Homo sapiens, UniProt P14416)
# [8] = biological target: D(3) dopamine receptor (Homo sapiens, UniProt P35462); assay: In vitro binding affinity towards Dopamine receptor D3 by using [3H]spiperone as radioligand
# Summary of the method: as §1, with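 “7.4.” for “7.4. Ligands: 5-HT1A [3H]-8-OH-DPAT 1 nM in 50 mM Tris/10 mM MgCl2. 5-HT1Dα/β [3H]-5-HT 1.7 nM in Tris/MgCl2/EDTA/0.1% ascorbate.”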
# [9] = test system: Rattus norvegicus; assay: […] decrease in the accumulation of DOPA (3,4-dihydroxyphenylalanine) in rat striatal brain; partial response at 50 uM/Kg; type: functional, organism-based
# Summary of the method: (§3)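 Male Sprague-Dawley rats (200–300 g) pretreated with reserpine 5 mg/kg sc 18 h before test drug. Test drug sc 60 min and NSD 1015 30 min before decapitation. DOPA and 5-HTP in limbic, striatal and hemispheral brain areas determined by HPLC with electrochemical detection. ED50 (µmol/kg) is the dose producing half-maximal decrease, from sigmoidal fit to dose–response curves, with 95% confidence limits.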
# [10] = test system: Rattus norvegicus; assay: […] decrease in the accumulation of DOPA (3,4-dihydroxyphenylalanine) in rat limbic brain; partial response at 50 uM/Kg; type: functional, organism-based; summary of the method: as §3
# [11] = species on record: Rattus norvegicus; assay: […] decrease in the accumulation of 5-HTP (5-Hydroxytryptophan) in rat hemispheral brain; type: functional; summary of the method: as §3
# [12] = test system: Rattus norvegicus; assay: […] decrease in the accumulation of DOPA (3,4-dihydroxyphenylalanine) in rat hemispheral brain; partial response at 50 uM/Kg; type: functional, organism-based; summary of the method: as §3
# [13] = biological target: T3, D(2) dopamine receptor; assay: In vitro binding affinity towards Dopamine receptor D2 by using [3H]spiperone as radioligand
# [14] = biological target: T2, 5-hydroxytryptamine receptor 1D; assay: In vitro binding affinity towards 5-HT1D alpha receptor by using [3H]5-HT as radioligand; summary of the method: as §1
# [15] = biological target: T3, D(2) dopamine receptor; assay: In vitro binding affinity towards dopamine D2 receptor by using [3H]U-86170 as radioligand; summary of the method: as §1
# [16] = test system: Rattus norvegicus; assay: uM/kg; type: functional
# [17] = species on record: Rattus norvegicus; assay: post-synaptic activity was determined by locomotor activity (LMA) in reserpine pretreated rats and no. of counts/30 min was reported (***p<0.005); type: functional
# [18] = test system: Rattus norvegicus; assay: (§4) […] decrease in the accumulation of 5-HTP (5-uM/Kg; type: functional, organism-based
# [19] = test system: Rattus norvegicus; assay: […] decrease in the accumulation of DOPA (3,4-dihydroxyphenylalanine) in rat striatal brain;Inactive at 50 uM/Kg; type: functional, organism-based; summary of the method: as §3
# [20] = test system: Rattus norvegicus; assay: […] decrease in the accumulation of DOPA (3,4-dihydroxyphenylalanine) in rat limbic brain;Inactive at 50 uM/Kg; type: functional, organism-based; summary of the method: as §3
# [21] = test system: Rattus norvegicus; assay: as §4; type: functional, organism-based; remark: listed apart in the source
# [22] = test system: Rattus norvegicus; assay: […] decrease in the accumulation of DOPA (3,4-dihydroxyphenylalanine) in rat hemispheral brain;Inactive at 50 uM/Kg; type: functional, organism-based; summary of the method: as §3
# [23] = species on record: Rattus norvegicus; assay: post-synaptic activity was determined by locomotor activity (LMA) in Non pretreated rats; type: functional
# Summary of the method: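 Nonpretreated male Sprague-Dawley rats; test drug sc in the neck or po by gavage, n = 4. Placed singly in photocell motility meters immediately after dosing; activity recorded for 30 min. Results expressed as percent of saline controls.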
# [24] = test system: Rattus norvegicus; assay: […] decrease in the accumulation of 5-HTP (5-Hydroxytryptophan) in non pretreated rat striatal brain at dose 0.25 umol/kg; type: functional; set-up: scale not given: the % may be the effect or the level left
# Summary of the method: (§5)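 Male Sprague-Dawley rats (200–300 g) without reserpine. Test drug sc, or po by gavage after 18 h fast. NSD 1015 decarboxylase inhibition before decapitation. DOPA and 5-HTP in limbic and striatal regions measured by HPLC-electrochemical detection. Results given as percent of saline controls, mean ± SEM, n = 16 controls and 4 treated.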
# [25] = test system: Rattus norvegicus; assay: […] decrease in the accumulation of DOPA (3,4-dihydroxyphenylalanine) in non pretreated rat striatal brain at dose 0.25 umol/kg; type: functional; set-up: scale not given: the % may be the effect or the level left; summary of the method: as §5
# [26] = test system: Rattus norvegicus; assay: […] decrease in the accumulation of 5-HTP (5-Hydroxytryptophan) in non pretreated rat limbic brain at dose 0.25 umol/kg; type: functional; set-up: scale not given: the % may be the effect or the level left; summary of the method: as §5
# [27] = test system: Rattus norvegicus; assay: […] decrease in the accumulation of DOPA (3,4-dihydroxyphenylalanine) in non pretreated rat limbic brain at dose 0.25 umol/kg; type: functional; set-up: scale not given: the % may be the effect or the level left; summary of the method: as §5
# [28] = species on record: Rattus norvegicus; assay: […] decrease in the accumulation of 5-HTP (5-Hydroxytryptophan) in rat striatal brain; type: functional; summary of the method: as §3
# [29] = test system: Rattus norvegicus; assay: behavioral syndrome(flat body posture and forepaw treading) at 0.25 µmol/kg
# [30] = test system: Rattus norvegicus; assay: behavioral syndrome(flat body posture and forepaw treading) at 0.25 umol/Kg
# T3 sequence (P14416 whole entry): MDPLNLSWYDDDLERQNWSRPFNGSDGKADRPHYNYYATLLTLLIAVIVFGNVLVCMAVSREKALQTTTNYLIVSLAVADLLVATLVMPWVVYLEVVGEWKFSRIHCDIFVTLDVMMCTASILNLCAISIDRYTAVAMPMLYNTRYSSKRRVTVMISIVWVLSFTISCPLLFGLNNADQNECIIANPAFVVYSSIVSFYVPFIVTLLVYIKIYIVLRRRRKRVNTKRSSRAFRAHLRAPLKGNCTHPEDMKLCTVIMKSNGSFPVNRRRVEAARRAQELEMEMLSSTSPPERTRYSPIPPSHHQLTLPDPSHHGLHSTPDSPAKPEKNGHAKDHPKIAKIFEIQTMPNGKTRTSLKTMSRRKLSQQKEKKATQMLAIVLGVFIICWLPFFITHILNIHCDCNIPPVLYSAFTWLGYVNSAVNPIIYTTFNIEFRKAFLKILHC
# T2 sequence (P28221 whole entry): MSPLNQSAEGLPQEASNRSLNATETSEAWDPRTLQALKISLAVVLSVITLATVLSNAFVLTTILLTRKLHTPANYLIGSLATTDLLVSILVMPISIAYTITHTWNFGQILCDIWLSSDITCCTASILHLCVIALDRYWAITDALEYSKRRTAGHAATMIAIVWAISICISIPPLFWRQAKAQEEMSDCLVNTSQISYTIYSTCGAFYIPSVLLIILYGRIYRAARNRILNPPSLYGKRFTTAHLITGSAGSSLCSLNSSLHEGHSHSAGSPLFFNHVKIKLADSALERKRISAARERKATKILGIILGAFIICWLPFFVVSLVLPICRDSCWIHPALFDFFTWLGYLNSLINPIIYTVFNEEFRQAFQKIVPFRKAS
# Sequence of D(3) dopamine receptor (P35462 whole entry): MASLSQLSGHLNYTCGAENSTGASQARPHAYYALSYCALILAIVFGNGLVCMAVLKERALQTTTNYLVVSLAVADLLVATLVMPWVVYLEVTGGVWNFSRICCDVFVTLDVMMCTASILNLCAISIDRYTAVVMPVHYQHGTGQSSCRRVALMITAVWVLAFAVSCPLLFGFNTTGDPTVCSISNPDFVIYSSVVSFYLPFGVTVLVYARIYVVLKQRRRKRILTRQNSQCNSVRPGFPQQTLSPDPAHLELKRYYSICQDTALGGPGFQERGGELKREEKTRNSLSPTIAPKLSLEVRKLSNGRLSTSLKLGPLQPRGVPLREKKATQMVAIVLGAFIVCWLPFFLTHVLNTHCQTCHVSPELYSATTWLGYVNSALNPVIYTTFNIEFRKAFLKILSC
Compound,pKi [1],pKi [2],pKi [3],bioavailability [5],half-life [6],pKi [7],pKi [8],ED50 [9],ED50 [10],ED50 [11],ED50 [12],pKi [13],No. of rats displaying DA syndrome [16],also measured
CCCN(CCC)C1CCc2cccc(OS(=O)(=O)C(F)(F)F)c2C1 (racemic),9.10,6.90,7.92,11.2%,1.5 h,7.21,6.56,Weak activity,Weak activity,13.8 µmol/kg,Weak activity,< 6.38,,clearance [4]: 57 mL/min/kg
CCCN[C@@H]1CCc2ccc(OS(=O)(=O)C(F)(F)F)cc2C1.Cl,6.65,6.47,,,,,6.44,,,,,,4,pKi [14]: 6.90; pKi [15]: 7.30; Counts/30 min [17]: 2153; ED50 [18]: Weak activity; ED50 [19]: inactive; ED50 [20]: inactive; ED50 [21]: Weak activity; ED50 [22]: inactive
CCCN(CCC)[C@@H]1CCc2cccc(O)c2C1,9.30,,,2.4%,1.2 h,,,Weak activity,Weak activity,0.05 µmol/kg,Weak activity,,0,Locomotor activity (% of saline control) [23]: 64%; Control [24]: 48%; Control [25]: 80%; Control [26]: 50%; Control [27]: 94%; ED50 [28]: 0.047 µmol/kg; No. of rats with 5-HT syndrome [29]: 4; No. of rats with 5-HT syndrome [30]: 4
CCCNC1CCc2cccc(OS(=O)(=O)C(F)(F)F)c2C1 (racemic),8.55,,7.82,,,6.97,6.16,,,,,< 6.38,,
